{"source": "ChEMBL document CHEMBL1149277", "about": "“Antiestrogen binding site and estrogen receptor mediate uptake and distribution of 4-hydroxytamoxifen-targeted doxorubicin-formaldehyde conjugate in breast cancer cells” (J Med Chem, 2004)", "key": {"[1]": {"assay": "Inhibition of DOX-TEG-TAM uptake in ER expressing Rtx6 cells", "type": "cell-based", "details": "human; call rule not given here", "summary_of_the_method": "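Rtx-6 cells in tamoxifen-free medium got 0.5 µM conjugate for 1 h with or without estradiol at various concentrations. Flow cytometry of anthracycline fluorescence: excitation 488 nm, emission 570–600 nm, 10000 cells. Mean fluorescence minus drug-free background.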"}, "MDA-MB-435 [2]": {"system": "MDA-MB-435", "assay": "Inhibition of DOX-TEG-TAM uptake in MDA-MB-435 cells", "type": "cell-based", "details": "human", "summary_of_the_method": "(§1)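 Competition read by flow cytometry. MDA-MB-435 cells adhered overnight, then given 0.5 µM anthracycline for 1 h with or without tamoxifen at various concentrations (up to 10 µM). Cells trypsinized and kept cold in serum-free, phenol red-free RPMI. Excitation 488 nm, emission 570–600 nm, 10000 cells. Mean fluorescence with drug-free background subtracted.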"}, "[3]": {"target": "T1, Anti-estrogen binding site (AEBS) (Homo sapiens) (UniProt Q15125+Q9UBM7)", "assay": "Displacement of 0.05 nM [3H]tamoxifen from AEBS in MCF7 cell lysate relative to E/Z-4-hydroxytamoxifen", "type": "cell-free", "summary_of_the_method": "(§2)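 AEBS source: MCF-7 cell lysate (sonicated, 12000g supernatant, diluted to 2.0 mg/mL protein, pH 7.4 lysis buffer with molybdate and protease inhibitors). [3H]tamoxifen at 5, 0.5 or 0.05 nM, with 1000 nM estradiol to saturate ER, plus cold competitor; 18 h at 4 °C. Dextran-coated charcoal strip, scintillation counting. Binding expressed relative to E/Z-4-OHT from reduction of bound tritium; competitors in duplicate.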"}, "[4]": {"target": "T1, Anti-estrogen binding site (AEBS) (Homo sapiens)", "assay": "Displacement of 5 nM [3H]tamoxifen from AEBS in MCF7 cell lysate relative to E/Z-4-hydroxytamoxifen", "type": "cell-free", "summary_of_the_method": "as §2"}, "[5]": {"system": "MDA-MB-231 (Homo sapiens)", "assay": "Drug uptake in MDA-MB-231 cells at 500 nM for 1 hr relative to MDA-MB-435 cells", "details": "mda-mb-231, 1 h, 0.5 µM"}, "MCF7 [6]": {"system": "MCF7", "assay": "Drug uptake in MCF7 cells at 500 nM for 1 hr relative to MDA-MB-435 cells", "type": "ADME, cell-based", "details": "human, mcf7, 1 h, 0.5 µM", "summary_of_the_method": "(§3)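 Cells adhered overnight at 450000 per well, then were exposed to 0.5 µM drug for 1 h (uptake also at 20 and 40 min). They were trypsinized, washed cold, and held on ice in serum-free, phenol red-free RPMI. Flow cytometry: excitation 488 nm, emission 570–600 nm, 10000 cells, mean fluorescence minus drug-free background. Settings were fixed per cell line.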"}, "[7]": {"target": "T1, Anti-estrogen binding site (AEBS) (Homo sapiens)", "assay": "Displacement of 0.5 nM [3H]tamoxifen from AEBS in MCF7 cell lysate relative to E/Z-4-hydroxytamoxifen", "type": "cell-free", "summary_of_the_method": "as §2"}, "MCF7 [8]": {"system": "MCF7", "assay": "Drug uptake in ER expressing MCF7 cells", "type": "ADME, cell-based", "details": "human", "summary_of_the_method": "as §3"}, "[9]": {"assay": "Growth inhibition of ER expressing Rtx6 cells after 4 hrs", "type": "functional", "details": "Homo sapiens"}, "[10]": {"target": "T1, Anti-estrogen binding site (AEBS) (Homo sapiens)", "assay": "Binding affinity at AEBS", "type": "protein-complex assay", "summary_of_the_method": "as §2"}, "[11]": {"assay": "Drug uptake in ER expressing Rtx6 cells at 500 nM", "type": "ADME, cell-based", "details": "human, 0.5 µM", "summary_of_the_method": "as §3"}, "MDA-MB-435 [12]": {"system": "MDA-MB-435", "assay": "Decrease DOX-TEG-TAM uptake in MDA-MB-435 cells at 10 uM after 1 hr relative to control", "type": "ADME, cell-based", "parameters": "scale not given: the % may be the effect or the level left", "details": "human, mda-mb-435, 1 h", "summary_of_the_method": "as §1"}, "MDA-MB-435 [13]": {"system": "MDA-MB-435", "assay": "Decrease doxorubicin-saliform uptake in MDA-MB-435 cells at 10 uM after 1 hr relative to DOX-TEG-TAM", "type": "ADME, cell-based", "parameters": "scale not given: the % may be the effect or the level left", "details": "human, mda-mb-435, 1 h", "summary_of_the_method": "as §1"}, "MDA-MB-435 [14]": {"system": "MDA-MB-435", "assay": "Decrease in doxorubicin uptake in MDA-MB-435 cells at 10 uM after 1 hr relative to DOX-TEG-TAM", "type": "ADME, cell-based", "parameters": "scale not given: the % may be the effect or the level left", "details": "human, mda-mb-435, 1 h", "summary_of_the_method": "as §1"}, "MDA-MB-435 [15]": {"system": "MDA-MB-435", "assay": "Decrease in DOX-TEG-TAM uptake in MDA-MB-435 cells after 1 hr", "type": "ADME, cell-based", "details": "human, mda-mb-435, 1 h", "summary_of_the_method": "as §1"}, "[16]": {"assay": "Drug uptake in MCF7/Adr cells at 500 nM", "type": "ADME, cell-based", "details": "human, nci/adr-res, 0.5 µM", "summary_of_the_method": "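MCF-7/Adr cells in log phase (RPMI 1640, 10% FBS), plated 450000 cells/well and adhered overnight; exposed to 0.5 μM drug (from 100× DMSO/1% AcOH stock) for 20, 40, 60 min. Cells were trypsinized, quenched and resuspended in cold serum-free, phenol red free RPMI, then held on ice. Flow cytometry: ex 488 nm, em 570–600 nm, 10000 cells; mean fluorescence minus drug-free background.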"}}, "data": [{"molecule": "C[C@]12CC[C@@H]3c4ccc(O)cc4CC[C@H]3[C@@H]1CC[C@@H]2O", "note": "[ESTRADIOL]", "values": [{"measurement": "Activity", "setting": "[1]", "result": "Dose-dependent effect"}, {"measurement": "Activity", "setting": "MDA-MB-435 [2]", "result": "Not Active"}]}, {"molecule": "CC/C(=C(/c1ccc(O)cc1)c1ccc(OCCN(C)CCOCCOCCO/N=C/c2ccc(O)c(C(=O)NCN[C@H]3C[C@H](O[C@H]4C[C@](O)(C(=O)CO)Cc5c(O)c6c(c(O)c54)C(=O)c4c(OC)cccc4C6=O)O[C@@H](C)[C@H]3O)c2)cc1)c1ccccc1", "values": [{"measurement": "Activity", "setting": "[3]", "result": 70, "unit": "%"}, {"measurement": "Activity", "setting": "[4]", "result": 48, "unit": "%"}, {"measurement": "Drug uptake", "setting": "[5]", "result": 25, "unit": "%"}, {"measurement": "Drug uptake", "setting": "MCF7 [6]", "result": 25, "unit": "%"}, {"measurement": "Activity", "setting": "[7]", "result": 72, "unit": "%"}, {"measurement": "Relative Fluorescent Unit", "setting": "MCF7 [8]", "result": 25}, {"measurement": "IC50", "setting": "[9]", "result": 67, "unit": "nM"}, {"measurement": "Activity", "setting": "[10]", "result": 60, "unit": "%"}, {"measurement": "Relative Fluorescent Unit", "setting": "[11]", "result": 14}]}, {"molecule": "CC/C(=C(\\c1ccccc1)c1ccc(OCCN(C)C)cc1)c1ccccc1", "note": "[TAMOXIFEN]", "values": [{"measurement": "Activity", "setting": "MDA-MB-435 [12]", "result": 47, "unit": "%"}, {"measurement": "Activity", "setting": "MDA-MB-435 [13]", "result": 6, "unit": "%"}, {"measurement": "Activity", "setting": "MDA-MB-435 [14]", "result": 8, "unit": "%"}, {"measurement": "Activity", "setting": "MDA-MB-435 [15]", "result": "Dose-dependent effect"}]}, {"molecule": "COc1cccc2c1C(=O)c1c(O)c3c(c(O)c1C2=O)C[C@@](O)(C(=O)CO)C[C@@H]3O[C@H]1C[C@H](NCNC(=O)c2ccccc2O)[C@H](O)[C@H](C)O1", "values": [{"measurement": "Relative Fluorescent Unit", "setting": "MCF7 [8]", "result": 16}, {"measurement": "IC50", "setting": "[9]", "result": 61, "unit": "nM"}, {"measurement": "Relative Fluorescent Unit", "setting": "[16]", "result": 1}]}]}
